In ChEMBL document CHEMBL3244154, “Synthesis of 1-deaza-6-thioguanosine and 1-deaza-6-(methylthio)guanosine” (1978):
≈ marks a conversion by molar mass, not a printed value. Calls of active or inactive are those of the source. The rule behind the calls is not given here.

Key:
[1] = system: L1210; test: Antitumor activity against mouse L1210 cells assessed as increase in life span administered from day 1 to day 9 relative to control; assay type: functional; set-up: concentration or dose not given beside the values
Outline: (§1)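 In vivo assay in mice bearing leukemia L1210, dosed on days 1–9. Read-out is percent increase in life span of treated leukemic mice over untreated leukemic controls.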

[2] = Cytotoxicity against human Hep2 cells; assay type: functional; details: HEp-2, read-out: ED50 (the source's name)
Outline: (§2)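 Growth inhibition of cultured cells. Activity is expressed as ED50 in μg/mL.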

[3] = system: KB; test: Cytotoxicity against human KB cells; assay type: functional; details: read-out: ED50 (the source's name); outline: as §2
[4] = system: KB; test: Cytotoxicity against human KB cells in presence of 5-amino-1H-imidazole-4-carboxamide; assay type: functional, cell-based
[5] = system: HEp-2; test: Cytotoxicity against human Hep2 cells in presence of 5-amino-1H-imidazole-4-carboxamide; assay type: functional, cell-based
[6] = system: L1210; test: Antitumor activity against mouse L1210 cells assessed as increase in life span at 33 mg/kg administered from day 1 to day 9 relative to control; assay type: functional; outline: as §1
[7] = system: L1210; test: Antitumor activity against mouse L1210 cells assessed as increase in life span at 14 to 75 mg/kg administered from day 1 to day 9 relative to control; assay type: functional, organism-based

Row | SMILES | Activity [1] | EC50 [2] | EC50 [3] | Activity [4] | Activity [5] | Activity [6] | Activity [7]
1 | CSc1cc(N)nc2[nH]cnc12 | <15% | > 22 µg/mL | > 22 µg/mL |  |  |  | 
2 | CSc1cc(NC(C)=O)nc2[nH]cnc12 | <15% | > 22 µg/mL | > 22 µg/mL |  |  |  | 
3 | Nc1cc(S)c2ncn([C@@H]3O[C@H](CO)[C@@H](O)[C@H]3O)c2n1 | <15% | > 22 µg/mL | > 22 µg/mL |  |  |  | 
4 | CC(=O)Nc1cc(Cl)c2nc[nH]c2n1 | <15% | > 22 µg/mL | > 22 µg/mL |  |  |  | 
5 | Cc1ccc(S(=O)(=O)/N=c2\cc(Cl)c3ncn4c3n2C[C@H]2O[C@@H]4[C@@H]3OC(C)(C)O[C@@H]32)cc1 | <15% | > 22 µg/mL | > 22 µg/mL |  |  |  | 
6 | CSc1cc(N)nc2c1ncn2[C@@H]1O[C@H](CO)[C@@H](O)[C@H]1O | <15% | > 22 µg/mL | > 22 µg/mL |  |  |  | 
7 | Nc1cc(Cl)c2ncn([C@@H]3O[C@H](CO)[C@@H](O)[C@H]3O)c2n1 | <15% | > 22 µg/mL | > 22 µg/mL |  |  |  | 
8 | Nc1cc(Cl)c2nc[nH]c2n1 |  | 0.3 µg/mL (≈ 1.78 µM) | 1 µg/mL (≈ 5.93 µM) | Active | Active | 79% | Active
